# Measured values as given in ChEMBL document CHEMBL1127826, “Inhibitors of acyl-CoA:cholesterol acyltransferase (ACAT). 7. Development of a series of substituted N-phenyl-N'-[(1-phenylcyclopentyl)methyl]ureas with enhanced hypocholesterolemic activity” (J Med Chem, 1994).
# What was measured:
# Rattus norvegicus [1] = assay: Compound was evaluated in experiment 2 for change in non High density lipoprotein at the doses at 3 (mg/kg) dose; type: functional
# Outline: (§1)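 Chronic model in male Sprague-Dawley rats (200-225 g). Rats were fed chow with peanut oil 5.5%, cholesterol 1.5% and cholic acid ad libitum for 2 weeks. Test article was given by gavage once daily (morning) in the second week, as a CMC/Tween aqueous suspension. Blood was taken by cardiac puncture under ether 24 h after the last dose. Plasma total, HDL and nonHDL cholesterol were measured with an Abbott VP analyzer using dextran sulfate precipitation, reported as mg/dL and % change from control. Controls were cholesterol-fed rats and rats switched to chow in week 2.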
# Rattus norvegicus [2] = assay: Compound was evaluated in experiment 2 for Total cholesterol at 1 (mg/kg) dose; type: functional; outline: as §1
# Rattus norvegicus [3] = assay: Compound was evaluated in experiment 2 for non High density lipoproteins at 30 (mg/kg) dose; type: functional
# Outline: (§2)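 Male Sprague-Dawley rats (200-225 g) were fed chow with peanut oil (5.5%), cholesterol (1.5%) and cholic acid (0.5%) ad libitum for 2 weeks. During week 2 they were gavaged daily each morning with compound in aqueous CMC/Tween suspension. Controls were fed the cholesterol diet for 2 weeks, or switched to chow for week 2. Rats were bled by cardiac puncture under ether 24 h post-dose. Plasma HDL-C was measured after dextran sulfate precipitation, along with nonHDL-C. Values are given in mg/dL and as % change from control.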
# Rattus norvegicus [4] = assay: Compound was evaluated in experiment 2 for High density lipoproteins at 30 (mg/kg) dose; type: functional; outline: as §1
# Rattus norvegicus [5] = assay: Compound was evaluated in experiment 2 for change in non High density lipoprotein at the doses at 30 (mg/kg) dose; type: functional; outline: as §2
# Rattus norvegicus [6] = assay: Compound was evaluated in experiment 2 for Change in total cholesterol at 3 (mg/kg) dose; type: functional; outline: as §1
# Rattus norvegicus [7] = assay: Compound was evaluated in experiment 2 for non High density lipoproteins at 3 (mg/kg) dose; type: functional; outline: as §2
# Rattus norvegicus [8] = assay: Compound was evaluated for the percentage change in total cholesterol in peanut oil (5.5%)-cholic acid (0.3%)-cholesterol (1.5%)-fed rat at 30 mg/kg; type: functional
# Rattus norvegicus [9] = species: Rattus norvegicus; assay: Percent change in total cholesterol in peanut oil (5.5%)-, cholic acid (0.3%)-, Cholesterol (1.5%)-fed rats after a single dose.; type: functional
# Outline: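 Male Sprague-Dawley rats (200-225 g), n=5-7/group, given a single oral dose at 4 p.m. as a suspension in 1.5% CMC/0.2% Tween-20 in water (50 mg/kg); controls received vehicle alone. The rats then had free access to chow with peanut oil, cholesterol and cholic acid. At 8 a.m. next day they were bled by cardiac puncture under ether, and serum total cholesterol was measured as % change versus controls (unpaired two-tailed t-test).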
# Rattus norvegicus [10] = assay: Compound was evaluated in experiment 2 for Change in total cholesterol at 10 (mg/kg) dose; type: functional; outline: as §1
# Rattus norvegicus [11] = assay: Compound was evaluated in experiment 2 for change in non High density lipoprotein at the doses at 10 (mg/kg) dose; type: functional; outline: as §1
# [12] = Compound was evaluated for the distribution coefficient at pH 7.4; type: physicochemical; conditions: octanol/water
# Rattus norvegicus [13] = assay: Compound was evaluated in experiment 2 for non High density lipoproteins at 1 (mg/kg) dose; type: functional; outline: as §2
# Rattus norvegicus [14] = assay: Compound was evaluated in experiment 2 for Change in total cholesterol at 30 (mg/kg) dose; type: functional; outline: as §1
# [15] = target: T1, Acyl-CoA:cholesterol acyltransferase (Oryctolagus cuniculus, UniProt Q95214); assay: Tested for in vitro inhibition against Acyl coenzyme A:cholesterol acyltransferase of intestinal microsomes in cholesterol-fed rabbits; set-up: species or system Microsome
# T1 sequence (Q95214 whole entry): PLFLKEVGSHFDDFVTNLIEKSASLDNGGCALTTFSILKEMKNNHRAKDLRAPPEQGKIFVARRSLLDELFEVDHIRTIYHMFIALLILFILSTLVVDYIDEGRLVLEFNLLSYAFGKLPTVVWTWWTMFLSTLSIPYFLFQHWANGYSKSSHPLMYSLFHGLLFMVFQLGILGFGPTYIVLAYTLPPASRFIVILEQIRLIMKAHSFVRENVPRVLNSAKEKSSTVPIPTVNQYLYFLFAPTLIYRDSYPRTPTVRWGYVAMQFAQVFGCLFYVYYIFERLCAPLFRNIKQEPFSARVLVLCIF
# Outline: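 Microsomes were prepared from intestine of cholesterol-fed rabbits. ACAT activity was measured using [1-14C]oleoyl-CoA as substrate. Each determination was run in triplicate.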
# Rattus norvegicus [16] = assay: Compound was evaluated in experiment 2 for Change in High density lipoproteins at 30 (mg/kg) dose; type: functional; outline: as §1
# Rattus norvegicus [17] = assay: Compound was evaluated in experiment 2 for non High density lipoproteins at 10 (mg/kg) dose; type: functional; outline: as §2
# Rattus norvegicus [18] = assay: Compound was evaluated in experiment 2 for Change in High density lipoproteins at 1 (mg/kg) dose; type: functional; outline: as §1
# Rattus norvegicus [19] = assay: Compound was evaluated in experiment 2 for Total cholesterol at 10 (mg/kg) dose; type: functional; outline: as §1
# Rattus norvegicus [20] = assay: Compound was evaluated in experiment 2 for Change in High density lipoproteins at 3 (mg/kg) dose; type: functional; outline: as §1
# Rattus norvegicus [21] = assay: Compound was evaluated in experiment 2 for Total cholesterol at 3 (mg/kg) dose; type: functional; outline: as §1
# Rattus norvegicus [22] = assay: Compound was evaluated in experiment 2 for High density lipoproteins at 3 (mg/kg) dose; type: functional; outline: as §1
# Rattus norvegicus [23] = assay: Compound was evaluated in experiment 2 for Total cholesterol at 30 (mg/kg) dose; type: functional; outline: as §1
# Rattus norvegicus [24] = assay: Compound was evaluated in experiment 2 for High density lipoproteins at 10 (mg/kg) dose; type: functional; outline: as §1
# Rattus norvegicus [25] = assay: Compound was evaluated in experiment 2 for Change in High density lipoproteins at 10 (mg/kg) dose; type: functional; outline: as §1
# Rattus norvegicus [26] = assay: Compound was evaluated in experiment 2 for High density lipoproteins at 1 (mg/kg) dose; type: functional; outline: as §1
# [27] = Solubility at, pH 4.0; type: physicochemical; conditions: buffer, read-out: S
# Rattus norvegicus [28] = assay: Compound was evaluated in experiment 1 for non High density lipoproteins at 0.3 (mg/kg) dose; type: functional; outline: as §1
# Rattus norvegicus [29] = assay: Compound was evaluated in experiment 1 for non High density lipoproteins at 10 (mg/kg) dose; type: functional; outline: as §1
# Rattus norvegicus [30] = assay: Compound was evaluated in experiment 1 for Change in High density lipoproteins at 1.0 (mg/kg) dose; type: functional; outline: as §1
# Rattus norvegicus [31] = assay: Compound was evaluated in experiment 1 for change in non High density lipoprotein at the doses at 1.0 (mg/kg) dose; type: functional; outline: as §1
# Rattus norvegicus [32] = assay: Compound was evaluated in experiment 1 for Change in High density lipoproteins at 3.0 (mg/kg) dose; type: functional; outline: as §1
# Rattus norvegicus [33] = assay: Compound was evaluated in experiment 1 for High density lipoproteins at 1.0 (mg/kg) dose; type: functional; outline: as §1
# Rattus norvegicus [34] = assay: Compound was evaluated in experiment 1 for High density lipoproteins at 3.0 (mg/kg) dose; type: functional; outline: as §1
# Rattus norvegicus [35] = assay: Compound was evaluated in experiment 1 for Change in High density lipoproteins at 0.3 (mg/kg) dose; type: functional; outline: as §1
# Rattus norvegicus [36] = assay: Compound was evaluated in experiment 1 for High density lipoproteins at 10 (mg/kg) dose; type: functional; outline: as §1
# Rattus norvegicus [37] = assay: Compound was evaluated in experiment 1 for Total cholesterol at 10 (mg/kg) dose; type: functional; set-up: unit not given beside the values; outline: as §1
# Rattus norvegicus [38] = assay: Compound was evaluated in experiment 1 for Change in total cholesterol at 0.3 (mg/kg) dose; type: functional; outline: as §1
# Rattus norvegicus [39] = assay: Compound was evaluated in experiment 1 for High density lipoproteins at 0.3 (mg/kg) dose; type: functional; outline: as §1
# Rattus norvegicus [40] = assay: Compound was evaluated in experiment 1 for Change in total cholesterol at 1.0 (mg/kg) dose; type: functional; outline: as §1
# Rattus norvegicus [41] = assay: Compound was evaluated in experiment 1 for non High density lipoproteins at 3.0(mg/kg) dose; type: functional; outline: as §1
# Rattus norvegicus [42] = assay: Compound was evaluated in experiment 1 for Total cholesterol at 0.3 (mg/kg) dose; type: functional; set-up: unit not given beside the values; outline: as §1
# Rattus norvegicus [43] = assay: Compound was evaluated in experiment 1 for Change in total cholesterol at 3.0 (mg/kg) dose; type: functional; outline: as §1
# [44] = Solubility at, 0.1 N HCl; type: physicochemical; conditions: read-out: S
# Rattus norvegicus [45] = assay: Compound was evaluated in experiment 1 for change in non High density lipoprotein at the doses at 0.3 (mg/kg) dose; type: functional; outline: as §1
# Rattus norvegicus [46] = assay: Compound was evaluated in experiment 1 for non High density lipoproteins at 1.0 (mg/kg) dose; type: functional; outline: as §1
# Rattus norvegicus [47] = assay: Compound was evaluated in experiment 1 for change in non High density lipoprotein at the doses at 10 (mg/kg) dose; type: functional; outline: as §1
# Rattus norvegicus [48] = assay: Compound was evaluated in experiment 1 for change in non High density lipoprotein at the doses at 3.0 (mg/kg) dose; type: functional; outline: as §1
# Rattus norvegicus [49] = assay: Compound was evaluated in experiment 1 for Total cholesterol at 3.0 (mg/kg) dose; type: functional; set-up: unit not given beside the values; outline: as §1
# Rattus norvegicus [50] = assay: Compound was evaluated in experiment 1 for Total cholesterol at 1.0 (mg/kg) dose; type: functional; set-up: unit not given beside the values; outline: as §1
# [51] = Solubility at, pH 7.4; type: physicochemical; conditions: buffer, read-out: S
# Rattus norvegicus [52] = assay: Compound was evaluated in experiment 1 for Change in total cholesterol at 10 (mg/kg) dose; type: functional; outline: as §1
# Rattus norvegicus [53] = assay: Compound was evaluated in experiment 1 for Change in High density lipoproteins at 10 (mg/kg) dose; type: functional; outline: as §1
structure (smiles),measurement,setting,value
CC(C)c1cccc(C(C)C)c1NC(=O)NCC1(c2cccc(CN(C)C)c2)CCCC1,Change non HDL-C,Rattus norvegicus [1],-25%
same,TC,Rattus norvegicus [2],292
same,Non-HDL-C,Rattus norvegicus [3],68
same,HDL-C,Rattus norvegicus [4],33
same,Change non HDL-C,Rattus norvegicus [5],-76%
same,Change TC,Rattus norvegicus [6],-23%
same,Non-HDL-C,Rattus norvegicus [7],212
same,Delta TC,Rattus norvegicus [8],-55%
same,Delta TC,Rattus norvegicus [9],-22%
same,Change TC,Rattus norvegicus [10],-33%
same,Change non HDL-C,Rattus norvegicus [11],-38%
same,logD,[12],4.8
same,Non-HDL-C,Rattus norvegicus [13],278
same,Change TC,Rattus norvegicus [14],-66%
same,IC50,[15],0.063 µM
same,Change HDL -C,Rattus norvegicus [16],154%
same,Non-HDL-C,Rattus norvegicus [17],177
same,Change HDL -C,Rattus norvegicus [18],8%
same,TC,Rattus norvegicus [19],200
same,Change HDL -C,Rattus norvegicus [20],31%
same,TC,Rattus norvegicus [21],229
same,HDL-C,Rattus norvegicus [22],17
same,TC,Rattus norvegicus [23],101
same,HDL-C,Rattus norvegicus [24],23
same,Change HDL -C,Rattus norvegicus [25],77%
same,HDL-C,Rattus norvegicus [26],14
CC(C)c1cccc(C(C)C)c1NC(=O)NCC1(c2ccc(N(C)C)cc2)CCCC1.Cl [NEVANIMIBE HYDROCHLORIDE],solubility,[27],1330 µg/mL
same,Non-HDL-C,Rattus norvegicus [28],235
same,Non-HDL-C,Rattus norvegicus [29],84
same,Non-HDL-C,Rattus norvegicus [3],56
same,Change HDL -C,Rattus norvegicus [30],32%
same,Change non HDL-C,Rattus norvegicus [31],-32%
same,HDL-C,Rattus norvegicus [4],36
same,Change HDL -C,Rattus norvegicus [32],38%
same,HDL-C,Rattus norvegicus [33],15
same,Change non HDL-C,Rattus norvegicus [5],-80%
same,HDL-C,Rattus norvegicus [34],16
same,Change HDL -C,Rattus norvegicus [35],44%
same,Delta TC,Rattus norvegicus [9],-77%
same,HDL-C,Rattus norvegicus [36],31
same,TC,Rattus norvegicus [37],115
same,Change TC,Rattus norvegicus [38],-20%
same,HDL-C,Rattus norvegicus [39],17
same,Change TC,Rattus norvegicus [40],-29%
same,Non-HDL-C,Rattus norvegicus [41],235
same,TC,Rattus norvegicus [42],252
same,Change TC,Rattus norvegicus [43],-20%
same,Change TC,Rattus norvegicus [14],-69%
same,Change HDL -C,Rattus norvegicus [16],177%
same,solubility,[44],6400 µg/mL
same,Change non HDL-C,Rattus norvegicus [45],-22%
same,Non-HDL-C,Rattus norvegicus [46],206
same,Change non HDL-C,Rattus norvegicus [47],-72%
same,Change non HDL-C,Rattus norvegicus [48],-23%
same,TC,Rattus norvegicus [49],251
same,TC,Rattus norvegicus [50],222
same,solubility,[51],< 50 µg/mL
same,Change TC,Rattus norvegicus [52],-64%
same,TC,Rattus norvegicus [23],91
same,Change HDL -C,Rattus norvegicus [53],167%
